Test results taken from PMC8591627 (ACS infectious diseases, 2021).
Converted amounts (≈) assume the structure as drawn. “And” between values parts separate entries of the source, which are not always exact repeats. Identical values can stand only once.

How the values were obtained:
MRSA ATCC 43300 = test: MIC, drug susceptibility assay; type: cell-based, Staphylococcus aureus; conditions: 18 h, 37 °C, visual inspection
MRSA culture = test: Time-kill curve; type: cell-based, Staphylococcus aureus
VISA strains = test: MIC versus VISA clinical isolates; type: cell-based, Staphylococcus aureus; conditions: six clinical isolates of VISA
VRSA strains = test: MIC versus VRSA clinical isolates; type: cell-based, Staphylococcus aureus; conditions: five clinical isolates of VRSA
S. aureus (ATCC 43300) [1] = test: Membrane depolarization assay; type: cell-based, Staphylococcus aureus; conditions: 4.5x MIC, 10 min; positive control sodium deoxycholate
In short: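 ATCC 43300 was grown from a single colony in Mueller-Hinton to OD600 0.5, then loaded with DiBAC4 (final 20 μg/mL) for 5 min. Bacteria plus dye received test compound at 4.5x MIC; controls were no addition (negative) and 0.05% w/v sodium deoxycholate (positive). Fluorescence (ex 490/em 510 nm) was read every 5 s for 10 min, in triplicate.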

S. aureus (ATCC 43300) [2] = test: Nitric oxide release assay, DAF-FM diacetate; type: cell-based, Staphylococcus aureus; conditions: 100 μM, over 2 h; positive control DEA-NONOate
In short: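 ATCC 43300 in Mueller-Hinton medium at OD600 0.2 was loaded with 10 μM DAF-FM diacetate for 30 min in the dark. Cells were then exposed to 100 μM test compound or 100 μM DEA-NONOate for 120 min. Controls were medium alone, bacteria alone, and bacteria with dye. Fluorescence (ex 495/em 515 nm) was read in triplicate.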

S. aureus LAC pLL39_yceI = test: MIC; type: cell-based, Staphylococcus aureus; conditions: genotype pLL39_yceI, LAC background
[3] = system: S. aureus LAC pLL39_yceI3; test: MIC; type: cell-based, Staphylococcus aureus; conditions: genotype pLL39_yceI3, LAC background
[4] = system: S. aureus LAC yceI::Tn pLL39; test: MIC; type: cell-based, Staphylococcus aureus; conditions: genotype yceI::Tn pLL39, LAC background
[5] = system: S. aureus LAC yceI::Tn pLL39_yceI; test: MIC; type: cell-based, Staphylococcus aureus; conditions: genotype yceI::Tn pLL39_yceI, LAC background
[6] = system: S. aureus LAC yceI::Tn pLL39_yceI2; test: MIC; type: cell-based, Staphylococcus aureus; conditions: genotype yceI::Tn pLL39_yceI2, LAC background
[7] = system: S. aureus LAC yceI::Tn pLL39_yceI3; test: MIC; type: cell-based, Staphylococcus aureus; conditions: genotype yceI::Tn pLL39_yceI3, LAC background
LAC pEPSA5 = test: MIC; type: cell-based, Staphylococcus aureus
In short: (§1)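 LAC strains carried empty pEPSA5 or pEPSA5_yceI (yceI under a xylose-inducible promoter). They were grown overnight with or without xylose induction; for the azoR overexpression set, pEPSA strains were cultured with 1% xylose. The 1/1000 inoculum went into Mueller-Hinton broth with serial compound dilutions, incubated statically at 37 °C for 18 h. Values represent three independent experiments.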

LAC pEPSA5_yceI = test: MIC; type: cell-based, Staphylococcus aureus; conditions: for MIC: LAC pEPSA5_yceI
In short: as §1

LAC = test: MIC; type: cell-based, Staphylococcus aureus; conditions: genotype LAC
In short: (§2)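 Overnight cultures were grown in 5 mL Mueller-Hinton at 37 °C with shaking at 200 rpm. They were diluted 1/1000 into 96-well plates holding serial dilutions of test compound in Mueller-Hinton broth. Plates were sealed against drying and incubated statically at 37 °C for 18 h before reading. All strains are isogenic and in the LAC background.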

LAC yceI::Tn = test: MIC; type: cell-based, Staphylococcus aureus; conditions: genotype yceI::Tn, LAC background
In short: as §2

LAC yceI::Tn azoR1 = test: MIC; type: cell-based, Staphylococcus aureus
In short: as §2

LAC yceI::Tn azoR4 = test: MIC; type: cell-based, Staphylococcus aureus; conditions: genotype yceI::Tn azoR4
LAC pEPSA5_azoR = test: MIC; type: cell-based, Staphylococcus aureus; conditions: cultured with 1% xylose
In short: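 pEPSA vector strains were cultured with 1% xylose for induction. Overnight Mueller-Hinton cultures (37 °C, 200 rpm) were diluted 1/1000 into serial dilutions of test compound in Mueller-Hinton broth in 96-well plates. Plates were incubated statically at 37 °C for 18 h. Values are representative of three independent experiments.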

LAC yceI::Tn pCM28 = test: MIC; type: cell-based, Staphylococcus aureus
In short: as §2

LAC yceI::Tn azoR1 pCM28 = test: MIC; type: cell-based, Staphylococcus aureus
In short: as §2

[8] = system: LAC yceI::Tn azoR1 pCM28_azoR; test: MIC; type: cell-based, Staphylococcus aureus
In short: as §2

LAC yceI::Tn azoR2 pCM28 = test: MIC; type: cell-based, Staphylococcus aureus
In short: as §2

LAC yceI::Tn azoR3 pCM28 = test: MIC; type: cell-based, Staphylococcus aureus
In short: as §2

[9] = system: LAC yceI::Tn azoR3 pCM28_azoR; test: MIC; type: cell-based, Staphylococcus aureus
In short: as §2

[10] = system: LAC yceI::Tn azoR4 pCM28_azoR; test: MIC; type: cell-based, Staphylococcus aureus
In short: as §2

O=C(Nc1cc(Cl)cc2cccnc12)c1ccc([N+](=O)[O-])s1 [JSF-3151]
MRSA ATCC 43300 MIC (MRSA ATCC 43300): 4.0 μg/mL and 12 μM | MRSA ATCC 43300 MIC (MRSA ATCC 43300; listed as Z296972134 (3151)): 4.0 μg/mL and 12 μM | time to sterilize a MRSA culture (MRSA culture; 1x MIC): ≤ 4 h | speed of sterilization relative to vancomycin (MRSA culture; both at 1x MIC): more than six times faster than vancomycin | MIC versus VISA compared to MRSA (VISA strains): even greater potency | MIC versus VRSA compared to MRSA (VRSA strains): even greater potency | membrane depolarization (DiBAC4 fluorescence) (S. aureus (ATCC 43300) [1]): failed to compromise the cell membrane | intrabacterial NO• release (DAF-FM) (S. aureus (ATCC 43300) [2]): neither DAF-FM (over 2 h) nor the Griess reagent (over 48 h) evidenced NO• production | MIC (S. aureus LAC pLL39_yceI): 6.2 µg/mL (≈ 18.6 µM) | MIC [3]: 50 µg/mL (≈ 150 µM) | MIC [4]: 0.78 µg/mL (≈ 2.34 µM) | MIC [5]: 1.6 µg/mL (≈ 4.79 µM) | MIC [6]: 50 µg/mL (≈ 150 µM) | MIC [7]: 50 µg/mL (≈ 150 µM) | MIC (LAC pEPSA5; LAC pEPSA5, cultured with 1% xylose (Table 6)): 1.5 µg/mL (≈ 4.49 µM) | MIC (LAC pEPSA5; LAC pEPSA5, growth with xylose +): 0.78 µg/mL | MIC (LAC pEPSA5; LAC pEPSA5, growth with xylose −): 0.78 µg/mL (≈ 2.34 µM) | MIC (LAC pEPSA5_yceI; growth with xylose +): >50 µg/mL | MIC (LAC pEPSA5_yceI; growth with xylose −): 3.1 µg/mL (≈ 9.29 µM) | resistance versus strain carrying empty vector pEPSA5 (LAC pEPSA5_yceI; overnight induction with xylose): > 64 fold | MIC (LAC): 1.5 µg/mL (≈ 4.49 µM) | MIC (LAC yceI::Tn): 0.78 µg/mL (≈ 2.34 µM) | MIC shift versus yceI::Tn parental strain (LAC yceI::Tn azoR1; azoR1 (Trp100stop)): 15 fold | MIC (LAC yceI::Tn azoR1; genotype yceI::Tn azoR1): 12 µg/mL (≈ 36 µM) | MIC (LAC yceI::Tn azoR4): 25 µg/mL (≈ 74.9 µM) | MIC (LAC pEPSA5_azoR): 0.39 µg/mL (≈ 1.17 µM) | MIC (LAC yceI::Tn pCM28): 0.78 µg/mL (≈ 2.34 µM) | MIC (LAC yceI::Tn azoR1 pCM28): >50 µg/mL | MIC [8]: 3.1 µg/mL (≈ 9.29 µM) | MIC (LAC yceI::Tn azoR2 pCM28): 25 µg/mL (≈ 74.9 µM) | MIC (LAC yceI::Tn azoR3 pCM28): >50 µg/mL | MIC [9]: 1.5 µg/mL (≈ 4.49 µM) | MIC [10]: 1.5 µg/mL (≈ 4.49 µM) | half-life t1/2 in mouse liver microsomes: 1.46 min
